Data taken from paper PMC6531306 (Theranostics, 2019).
Values belong to the compound of their own block, whether it stands above or below them.

Key:
[1] = system: isolated a and a'c domains of PDI; test: PDI reductase assay with isolated domains; format: biochemical; conditions: domains 1.6 μM; PACMA31 100 μM, 35G8 1 μM
Summary of the method: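 Isolated His-tagged a and a'c domains were expressed in E. coli and Ni-NTA purified. Each domain was incubated with test compound for 45 min at room temperature in 100 mM sodium phosphate, 2 mM EDTA, 8 μM DTT, pH 7.0. DTT (100 μM) and insulin (130 μM) were then added, and aggregation of reduced insulin B chain was monitored at 650 nm.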

[2] = system: U87MG cells; format: cell-based, human; conditions: Hallmark E2F Targets
[3] = system: D54, U87MG and A172 cells; test: Western blot of DNA repair and DDR proteins; format: cell-based, human; conditions: 24 hours
Summary of the method: (§1)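 Protein was measured by BCA. Lysates were resolved on 10 % or 4–12 % gels and transferred to PVDF. Membranes were blocked (StartingBlock or 5 % BSA) and probed with primary antibodies. Detection used DyLight 800 infrared imaging or HRP secondaries with ECL.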

[4] = target: a'c domain of PDI (Homo sapiens, UniProt P07237); test: AMS assay; format: binding; conditions: 20 μM domain, 40 μM compound, 1 h
Chain of a'c domain of PDI (P07237 349-508 limits assumed): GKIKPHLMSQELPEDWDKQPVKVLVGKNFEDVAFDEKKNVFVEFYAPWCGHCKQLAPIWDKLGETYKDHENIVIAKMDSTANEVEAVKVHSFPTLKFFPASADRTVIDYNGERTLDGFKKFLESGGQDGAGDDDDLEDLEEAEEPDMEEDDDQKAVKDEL
Summary of the method: (§2)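 Isolated a or a'c domain (20 μM) was incubated with or without 40 μM test compound for 1 h in PBS at 25 °C. Free thiols were then blocked with 2 mM AMS. Samples were resolved by SDS-PAGE and stained with Coomassie blue.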

[5] = system: Sox2; test: Western blot of stemness marker; format: cell-based; conditions: Figure 4H
Summary of the method: as §1

[6] = target: a domain of PDI (Homo sapiens, UniProt P07237); test: AMS assay; format: binding; conditions: 20 μM domain, 40 μM compound, 1 h
Chain of a domain of PDI (P07237 18-134 limits assumed): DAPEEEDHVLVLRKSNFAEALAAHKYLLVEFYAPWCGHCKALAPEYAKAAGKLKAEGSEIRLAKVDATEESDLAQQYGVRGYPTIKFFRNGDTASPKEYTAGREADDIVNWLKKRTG
Summary of the method: as §2

[7] = system: PDI, PDIp, ERp57, ERp46, ERp72, P5, and ERp18; test: PDI reductase assay, panel of PDI family members; format: biochemical; conditions: family members 1 μM, compound 40 μM
[8] = system: U87MG xenografts; test: Mouse flank xenograft model of GBM; format: in vivo, mice; conditions: TMZ 5 mg/kg oral gavage, five days/week, two weeks
Summary of the method: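 Athymic nude Foxn1nu mice (4–6 weeks) bore subcutaneous flank U87MG or D54 xenografts (250,000 cells in RPMI:Matrigel 1:1). From 100 mm3, they received test compound 20 mg/kg i.p. in 5 % DMSO/65 % 1,2-propanediol/30 % saline and/or TMZ 5 mg/kg in Ora-Plus by oral gavage, five days/week for two weeks. Body weight was recorded twice weekly.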

inhibition of reductase activity of isolated domains [1]: did not inhibit
Compound: C[C@]12CC[C@@H]3c4ccc(O)cc4CC[C@H]3[C@@H]1CC[C@@H]2O [Estradiol, estradiol]

inhibition of reductase activity of isolated domains [1]: inhibit reductase activity
AMS binding to a'c domain thiols [4]: blocked AMS binding
AMS binding to a domain thiols [6]: blocked AMS binding
selectivity among PDI family members [7]: inhibits all tested PDI family enzymes
Compound: PACMA31
genes of the E2F targets gene set downregulated [2]: 72%
E2F1 and RAD51 protein expression [3]: dose-dependently lower
Sox2 protein expression [5]: dose-dependently abrogated

inhibition of reductase activity of isolated domains [1]: did not inhibit
Compound: CCN(C)C(=O)C1(CCOc2ccccc2)CCN(Cc2ccc(O)c(Cl)c2)CC1 [bepristat 1a]

Compound: Cn1nnc2c(C(N)=O)ncn2c1=O [TMZ, temozolomide]
decrease in body weight [8]: 15%
